Among the data in ChEMBL document CHEMBL1131304, “Epidoxoform: a hydrolytically more stable anthracycline-formaldehyde conjugate toxic to resistant tumor cells” (J Med Chem, 1998) are IC50 and half-life values, retold here.

Usually half-life stands for the time in which the quantity being followed falls by half. Read a high half-life as slow decline.

SMILES strings stand for the structures.

Data set [1] relates to MCF7. The data set can be described thus: Compound was tested for its toxicity against human breast cancer cells(MCF-7). It counts as functional, cell-based. The gist of the method:
(§1)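 MCF-7 and MCF-7/ADR cells were grown at 37 °C in 5% CO2 in phenol red-free RPMI 1640 with 10% FBS, 2 mM L-glutamine, 25 mM HEPES and penicillin/streptomycin. MCF-7/ADR medium also held 5 μM doxorubicin. Cells were exposed to drug for 3 h in RPMI 1640/10% FBS/1% DMSO, then stained by crystal violet. IC50 was given as nmolar equiv/L.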

For data set [2], the system named is MCF7. Nature of the data set: (§2) Compound was tested for its toxicity against doxorubicin resistant human breast cancer cells (MCF-7/ADR). The class given is functional, cell-based. The gist of the method: as §1
For a further data set, the system named is NCI/ADR-RES. Described as §2. The class given is functional, cell-based. Summed up: as §1
Data set [3] is described as follows: Compound was evaluated for its half life at 25 degree Centigrade.
Data set [4] in a line: Compound was evaluated for its half life at 37 degree Centigrade.

`COc1cccc2c1C(=O)c1c(O)c3c(c(O)c1C2=O)C[C@@](O)(C(C)=O)C[C@@H]3OC1CC2C(OCN2CN2COC3C(C)OC(O[C@H]4C[C@](O)(C(C)=O)Cc5c(O)c6c(c(O)c54)C(=O)c4c(OC)cccc4C6=O)CC32)C(C)O1` (some centres undefined) [DAUNOFORM]: the IC50 with MCF7 [1] came to 8 nM equiv l-1; with MCF7 [2] it was 10 nM equiv l-1.

`COc1cccc2c1C(=O)c1c(O)c3c(c(O)c1C2=O)C[C@@](O)(C(=O)CO)C[C@@H]3O[C@H]1C[C@H](N)[C@H](O)[C@H](C)O1` [DOXORUBICIN]: the IC50 in the data set with MCF7 [1] stood at 300 nM equiv l-1; in the data set with NCI/ADR-RES, 10000 nM equiv l-1.

With `COc1cccc2c1C(=O)c1c(O)c3c(c(O)c1C2=O)C[C@@](O)(C(=O)CO)C[C@@H]3O[C@@H]1C[C@@H](N)[C@H](O)[C@@H](C)O1`, the figures for the half-life in data set [3] and in data set [4] were 35 min and 15 min, respectively.

With `COc1cccc2c1C(=O)c1c(O)c3c(c(O)c1C2=O)C[C@@](O)(C(=O)CO)C[C@@H]3O[C@H]1C[C@H]2C(OCN3CN2CO[C@H]2[C@@H](C)O[C@@H](O[C@H]4C[C@](O)(C(=O)CO)Cc5c(O)c6c(c(O)c54)C(=O)c4c(OC)cccc4C6=O)C[C@@H]23)[C@H](C)O1` (some centres undefined) [EPIDOXOFORM], the IC50 amounted to 65 nM equiv l-1 in the data set on MCF7 [1] and 70 nM equiv l-1 in the data set with NCI/ADR-RES.

As for `COc1cccc2c1C(=O)c1c(O)c3c(c(O)c1C2=O)C[C@@](O)(C(C)=O)C[C@@H]3O[C@H]1C[C@H](N)[C@H](O)[C@H](C)O1` [DAUNORUBICIN], the IC50 with MCF7 [1] turned out to be 60 nM equiv l-1; with NCI/ADR-RES it was 2000 nM equiv l-1.

Take `COc1cccc2c1C(=O)c1c(O)c3c(c(O)c1C2=O)C[C@@](O)(C(=O)CO)C[C@@H]3O[C@H]1C[C@H](N)[C@@H](O)[C@H](C)O1` [EPIRUBICIN]: the figures for the IC50 with MCF7 [1] and in the data set on NCI/ADR-RES were 200 nM equiv l-1 and above 10000 nM equiv l-1, respectively.

For `COc1cccc2c1C(=O)c1c(O)c3c(c(O)c1C2=O)C[C@@](O)(C(=O)CO)C[C@@H]3OC1CC2C(OCN2CN2COC3C(C)OC(O[C@H]4C[C@](O)(C(=O)CO)Cc5c(O)c6c(c(O)c54)C(=O)c4c(OC)cccc4C6=O)CC32)C(C)O1` (some centres undefined) [DOXOFORM], the IC50 in the data set on MCF7 [1] was 2 nM equiv l-1; in the data set with NCI/ADR-RES it was 1 nM equiv l-1.
